In ChEMBL document CHEMBL3352352, “Structure-Based Drug Design of Novel, Potent, and Selective Azabenzimidazoles (ABI) as ATR Inhibitors” (ACS Med Chem Lett, 2015):
In brackets after ≈: the same amount, converted by molar mass. Activity calls are given as the source filed them. No cut-off for these calls is given here.

Tests used:
[1] = Oral bioavailability in Sprague-Dawley rat at 5 mg/kg; format: ADME, organism-based; details: in vivo
[2] = biological target: Serine/threonine-protein kinase ATR (Homo sapiens, UniProt Q13535); assay: Inhibition of human ATR using ATP substrate measured after 3 hrs
Serine/threonine-protein kinase ATR, sequence (Q13535 whole entry): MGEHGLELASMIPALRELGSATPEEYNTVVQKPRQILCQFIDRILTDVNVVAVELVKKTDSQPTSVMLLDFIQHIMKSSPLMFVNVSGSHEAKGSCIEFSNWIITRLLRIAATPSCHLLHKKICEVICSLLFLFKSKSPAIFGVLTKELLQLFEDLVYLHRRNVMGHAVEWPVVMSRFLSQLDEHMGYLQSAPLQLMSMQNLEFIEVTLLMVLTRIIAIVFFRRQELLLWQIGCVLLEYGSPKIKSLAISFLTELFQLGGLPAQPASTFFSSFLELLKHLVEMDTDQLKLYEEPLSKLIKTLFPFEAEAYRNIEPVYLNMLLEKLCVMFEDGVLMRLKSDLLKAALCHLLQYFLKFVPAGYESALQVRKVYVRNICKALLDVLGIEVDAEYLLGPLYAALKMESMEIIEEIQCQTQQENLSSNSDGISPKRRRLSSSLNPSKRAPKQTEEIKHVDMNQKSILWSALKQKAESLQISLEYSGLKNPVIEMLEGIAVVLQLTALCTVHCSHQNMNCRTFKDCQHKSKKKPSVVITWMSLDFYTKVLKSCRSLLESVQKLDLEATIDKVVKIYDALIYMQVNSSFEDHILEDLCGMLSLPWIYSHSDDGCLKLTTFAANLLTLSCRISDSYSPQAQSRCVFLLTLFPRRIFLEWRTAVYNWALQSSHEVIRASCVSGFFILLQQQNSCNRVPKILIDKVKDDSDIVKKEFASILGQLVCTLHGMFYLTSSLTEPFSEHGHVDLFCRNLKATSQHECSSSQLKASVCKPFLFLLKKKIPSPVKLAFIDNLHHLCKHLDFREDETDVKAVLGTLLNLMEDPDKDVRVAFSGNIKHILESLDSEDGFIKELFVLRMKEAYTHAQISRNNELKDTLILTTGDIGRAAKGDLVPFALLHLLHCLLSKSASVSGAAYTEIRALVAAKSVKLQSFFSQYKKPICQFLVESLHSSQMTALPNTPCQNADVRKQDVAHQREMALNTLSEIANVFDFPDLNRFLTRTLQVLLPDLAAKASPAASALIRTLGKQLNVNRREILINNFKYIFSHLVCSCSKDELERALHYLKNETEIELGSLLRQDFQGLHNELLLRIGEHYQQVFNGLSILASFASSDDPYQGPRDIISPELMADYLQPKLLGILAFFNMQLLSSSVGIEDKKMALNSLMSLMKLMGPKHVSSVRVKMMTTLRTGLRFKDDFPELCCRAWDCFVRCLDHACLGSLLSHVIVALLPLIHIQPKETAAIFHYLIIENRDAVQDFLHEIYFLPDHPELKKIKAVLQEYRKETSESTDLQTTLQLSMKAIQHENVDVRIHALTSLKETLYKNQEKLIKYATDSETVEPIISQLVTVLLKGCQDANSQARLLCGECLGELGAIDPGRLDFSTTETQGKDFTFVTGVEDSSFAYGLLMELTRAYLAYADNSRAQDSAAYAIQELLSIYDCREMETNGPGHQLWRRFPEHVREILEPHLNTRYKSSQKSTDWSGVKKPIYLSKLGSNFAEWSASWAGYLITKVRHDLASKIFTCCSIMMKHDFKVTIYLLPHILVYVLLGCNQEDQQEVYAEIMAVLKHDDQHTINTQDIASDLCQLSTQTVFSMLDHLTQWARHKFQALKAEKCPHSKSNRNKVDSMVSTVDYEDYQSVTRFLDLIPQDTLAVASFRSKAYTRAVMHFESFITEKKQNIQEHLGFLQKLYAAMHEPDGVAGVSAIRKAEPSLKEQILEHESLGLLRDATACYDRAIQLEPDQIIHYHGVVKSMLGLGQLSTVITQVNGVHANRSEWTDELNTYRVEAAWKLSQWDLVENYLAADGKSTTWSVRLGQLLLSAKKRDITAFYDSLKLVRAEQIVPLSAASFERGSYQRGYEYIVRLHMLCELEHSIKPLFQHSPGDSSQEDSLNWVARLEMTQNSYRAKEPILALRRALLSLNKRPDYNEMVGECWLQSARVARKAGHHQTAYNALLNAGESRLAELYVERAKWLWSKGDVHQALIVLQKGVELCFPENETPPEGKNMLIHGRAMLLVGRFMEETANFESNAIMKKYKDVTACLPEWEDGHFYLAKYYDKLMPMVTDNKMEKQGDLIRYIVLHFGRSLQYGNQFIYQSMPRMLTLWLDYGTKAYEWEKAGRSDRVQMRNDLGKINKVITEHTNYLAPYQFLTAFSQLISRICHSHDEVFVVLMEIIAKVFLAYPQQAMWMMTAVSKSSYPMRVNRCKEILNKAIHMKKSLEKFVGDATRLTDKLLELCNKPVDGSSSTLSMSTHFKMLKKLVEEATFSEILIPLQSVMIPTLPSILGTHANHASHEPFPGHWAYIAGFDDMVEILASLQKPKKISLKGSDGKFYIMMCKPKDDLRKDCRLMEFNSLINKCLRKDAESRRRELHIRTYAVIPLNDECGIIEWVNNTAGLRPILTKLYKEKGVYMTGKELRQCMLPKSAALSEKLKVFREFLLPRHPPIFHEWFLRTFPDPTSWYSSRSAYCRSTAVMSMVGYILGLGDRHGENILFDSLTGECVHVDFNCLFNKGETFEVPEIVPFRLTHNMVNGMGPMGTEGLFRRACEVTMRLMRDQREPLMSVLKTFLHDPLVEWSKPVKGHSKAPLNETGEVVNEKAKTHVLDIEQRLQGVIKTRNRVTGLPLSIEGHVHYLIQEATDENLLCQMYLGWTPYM

[3] = biological target: T1, Serine/threonine-protein kinase Chk1 (Homo sapiens, UniProt O14757); assay: Inhibition of full-length Chk1 in HeLa S3 cells assessed as phosphorylation at Ser345 after 4 hrs; format: cell-based
T1 sequence (O14757 whole entry): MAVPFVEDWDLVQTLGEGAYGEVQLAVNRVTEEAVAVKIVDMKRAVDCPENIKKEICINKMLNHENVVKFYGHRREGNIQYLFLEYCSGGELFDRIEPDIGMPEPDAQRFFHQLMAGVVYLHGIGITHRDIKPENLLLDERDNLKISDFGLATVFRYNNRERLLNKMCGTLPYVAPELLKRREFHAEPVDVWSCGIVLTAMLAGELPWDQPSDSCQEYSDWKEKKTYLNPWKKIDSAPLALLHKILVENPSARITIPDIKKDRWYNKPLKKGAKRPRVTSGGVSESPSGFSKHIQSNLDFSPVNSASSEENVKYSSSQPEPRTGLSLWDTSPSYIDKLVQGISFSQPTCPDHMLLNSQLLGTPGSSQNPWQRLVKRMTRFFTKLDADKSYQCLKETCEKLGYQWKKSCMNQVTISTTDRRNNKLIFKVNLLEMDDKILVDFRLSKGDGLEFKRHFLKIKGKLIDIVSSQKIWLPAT
Outline: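 HeLa S3 cells exposed to 1 µM gemcitabine together with test compound for 4 hr; read-out is Ser345-phosphorylated Chk1.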

[4] = Intrinsic clearance in human liver microsomes; format: ADME; details: read-out: CLH
Outline: (§1)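 Liver microsomes from mouse, rat or human; intrinsic clearance scaled to hepatic blood flow.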

[5] = Apparent permeability from basolateral to apical side in human Caco2 cells at 10 uM and pH 7.4; details: Caco-2, pH 7.4
[6] = Clearance in Sprague-Dawley rat at 2.5 mg/kg, iv and 5 mg/kg, po; format: ADME, organism-based; details: in vivo
[7] = Intrinsic clearance in rat liver microsomes; format: ADME; details: read-out: CLH; outline: as §1
[8] = Solubility of the compound in PBS buffer at pH 7 by shake flask equilibrium solubility assay
[9] = biological target: T2, Phosphatidylinositol 4,5-bisphosphate 3-kinase catalytic subunit alpha isoform (Homo sapiens, UniProt P42336); assay: Inhibition of PI3Kalpha (unknown origin)
T2 sequence (P42336 whole entry, canonical isoform): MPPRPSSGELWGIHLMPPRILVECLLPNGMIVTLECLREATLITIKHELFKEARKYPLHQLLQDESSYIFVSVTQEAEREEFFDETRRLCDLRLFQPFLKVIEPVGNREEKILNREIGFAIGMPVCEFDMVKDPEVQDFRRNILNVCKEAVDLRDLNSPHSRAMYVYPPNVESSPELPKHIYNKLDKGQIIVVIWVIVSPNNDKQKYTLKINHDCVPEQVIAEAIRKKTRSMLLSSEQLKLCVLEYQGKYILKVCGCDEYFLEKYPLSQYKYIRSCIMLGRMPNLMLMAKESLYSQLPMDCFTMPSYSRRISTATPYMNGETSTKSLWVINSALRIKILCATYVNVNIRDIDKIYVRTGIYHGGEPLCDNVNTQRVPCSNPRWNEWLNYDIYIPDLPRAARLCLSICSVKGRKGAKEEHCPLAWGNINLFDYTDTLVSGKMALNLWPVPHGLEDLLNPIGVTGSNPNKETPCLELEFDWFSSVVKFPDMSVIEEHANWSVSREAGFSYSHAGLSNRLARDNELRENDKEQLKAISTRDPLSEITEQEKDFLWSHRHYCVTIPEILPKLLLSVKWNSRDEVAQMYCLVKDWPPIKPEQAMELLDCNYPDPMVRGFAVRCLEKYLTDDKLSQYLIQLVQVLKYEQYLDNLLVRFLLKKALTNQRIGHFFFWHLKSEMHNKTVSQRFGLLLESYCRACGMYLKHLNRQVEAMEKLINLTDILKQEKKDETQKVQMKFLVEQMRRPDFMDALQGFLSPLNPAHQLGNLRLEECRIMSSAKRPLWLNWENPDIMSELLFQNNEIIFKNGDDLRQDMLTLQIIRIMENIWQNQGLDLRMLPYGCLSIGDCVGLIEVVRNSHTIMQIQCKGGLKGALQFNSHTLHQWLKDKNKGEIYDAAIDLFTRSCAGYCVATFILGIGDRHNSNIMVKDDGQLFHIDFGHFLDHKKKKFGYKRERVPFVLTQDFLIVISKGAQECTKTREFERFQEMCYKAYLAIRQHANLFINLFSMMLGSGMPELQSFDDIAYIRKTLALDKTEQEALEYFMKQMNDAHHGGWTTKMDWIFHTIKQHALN

[10] = Apparent permeability from apical to basolateral side in human Caco2 cells at 10 uM and pH 7.4; details: Caco-2, pH 7.4
[11] = Intrinsic clearance in mouse liver microsomes; format: ADME; details: read-out: CLH; outline: as §1
Cytochrome P450 2C9 [12] = biological target: T3, Cytochrome P450 2C9 (Homo sapiens, UniProt P11712); assay: Inhibition of CYP2C9 (unknown origin); format: ADME
T3 sequence (P11712 whole entry): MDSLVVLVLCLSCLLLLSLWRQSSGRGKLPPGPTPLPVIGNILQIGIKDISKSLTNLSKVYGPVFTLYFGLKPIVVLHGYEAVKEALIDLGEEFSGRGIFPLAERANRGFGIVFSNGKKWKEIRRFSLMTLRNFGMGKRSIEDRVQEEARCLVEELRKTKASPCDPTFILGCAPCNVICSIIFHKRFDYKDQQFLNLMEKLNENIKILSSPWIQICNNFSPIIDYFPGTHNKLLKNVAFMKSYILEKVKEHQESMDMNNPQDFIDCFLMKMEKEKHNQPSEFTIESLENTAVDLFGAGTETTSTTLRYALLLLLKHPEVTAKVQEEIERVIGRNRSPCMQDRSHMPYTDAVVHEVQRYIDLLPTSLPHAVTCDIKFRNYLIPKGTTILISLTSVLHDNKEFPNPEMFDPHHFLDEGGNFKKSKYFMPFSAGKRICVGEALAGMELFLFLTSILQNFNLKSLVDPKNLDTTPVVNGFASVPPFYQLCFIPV

[13] = biological target: T4, DNA-dependent protein kinase catalytic subunit (Homo sapiens, UniProt P78527); assay: Inhibition of DNAPK (unknown origin)
Cytochrome P450 2D6 [14] = biological target: T5, Cytochrome P450 2D6 (Homo sapiens, UniProt P10635); assay: Inhibition of CYP2D6 (unknown origin); format: ADME
T5 sequence (P10635 whole entry): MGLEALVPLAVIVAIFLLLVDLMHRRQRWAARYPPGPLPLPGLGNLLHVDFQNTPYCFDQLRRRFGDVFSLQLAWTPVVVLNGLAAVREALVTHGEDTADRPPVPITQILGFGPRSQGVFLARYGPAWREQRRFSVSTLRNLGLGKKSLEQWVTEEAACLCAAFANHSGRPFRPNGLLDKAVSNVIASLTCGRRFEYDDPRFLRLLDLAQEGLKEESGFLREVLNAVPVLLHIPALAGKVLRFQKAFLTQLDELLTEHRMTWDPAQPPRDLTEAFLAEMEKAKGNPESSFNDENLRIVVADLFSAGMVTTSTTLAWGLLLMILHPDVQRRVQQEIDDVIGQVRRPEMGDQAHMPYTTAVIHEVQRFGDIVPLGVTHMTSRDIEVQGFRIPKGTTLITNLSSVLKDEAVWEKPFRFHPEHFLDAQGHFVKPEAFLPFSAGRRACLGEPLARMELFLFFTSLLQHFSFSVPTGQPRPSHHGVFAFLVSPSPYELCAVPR

[15] = biological target: Serine/threonine-protein kinase mTOR (Homo sapiens, UniProt P42345); assay: Inhibition of mTOR (unknown origin)
[16] = Growth inhibition of human HT144 cells after 72 hrs by Cell Titer Glow assay; format: functional, cell-based; details: HT-144, 72 h
Outline: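 Cell Titer Glo viability read-out after 72 hr continuous compound exposure.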

[17] = biological target: Voltage-gated inwardly rectifying potassium channel KCNH2 (Homo sapiens, UniProt Q12809); assay: Inhibition of human ERG channel by dofetilide binding assay
[18] = biological target: T6, Serine-protein kinase ATM (Homo sapiens, UniProt Q13315); assay: Inhibition of ATM (unknown origin)
[19] = Half life in Sprague-Dawley rat at 2.5 mg/kg, iv and 2.5 mg/kg, po; details: in vivo
[20] = Volume of distribution at steady state in Sprague-Dawley rat at 2.5 mg/kg, iv and 5 mg/kg, po; format: ADME, organism-based; details: in vivo, read-out: Vdss
Cytochrome P450 3A4 = Cytochrome P450 3A4 (Homo sapiens, UniProt P08684); assay: Inhibition of CYP3A4 (unknown origin); format: ADME
Cytochrome P450 1A2 [21] = biological target: T7, Cytochrome P450 1A2 (Homo sapiens, UniProt P05177); assay: Inhibition of CYP1A2 (unknown origin); format: ADME
T7 sequence (P05177 whole entry): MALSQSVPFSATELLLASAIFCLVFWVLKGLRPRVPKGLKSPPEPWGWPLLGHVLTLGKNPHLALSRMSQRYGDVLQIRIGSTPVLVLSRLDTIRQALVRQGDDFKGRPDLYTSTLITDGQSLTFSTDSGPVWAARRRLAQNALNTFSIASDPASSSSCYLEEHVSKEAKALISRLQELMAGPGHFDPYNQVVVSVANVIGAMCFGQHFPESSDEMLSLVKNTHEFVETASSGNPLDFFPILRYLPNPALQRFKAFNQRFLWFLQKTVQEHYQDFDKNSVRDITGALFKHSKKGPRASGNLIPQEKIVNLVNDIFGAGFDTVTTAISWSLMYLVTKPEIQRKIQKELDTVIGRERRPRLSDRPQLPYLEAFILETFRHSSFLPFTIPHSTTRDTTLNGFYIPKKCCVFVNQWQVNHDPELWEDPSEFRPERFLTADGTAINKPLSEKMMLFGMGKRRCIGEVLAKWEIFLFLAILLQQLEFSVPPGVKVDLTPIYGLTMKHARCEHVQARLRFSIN

[22] = biological target: Phosphatidylinositol 4,5-bisphosphate 3-kinase catalytic subunit gamma isoform (Homo sapiens) (UniProt P48736); assay: Inhibition of PI3Kgamma (unknown origin) at <8 uM
Cytochrome P450 1A2 [23] = biological target: T7, Cytochrome P450 1A2; assay: Time dependent inhibition of CYP1A2 in human liver microsomes; format: ADME; details: TDE = time-dependent effect
[24] = biological target: Phosphatidylinositol 4,5-bisphosphate 3-kinase catalytic subunit beta isoform (Homo sapiens) (UniProt P42338); assay: Inhibition of PI3Kbeta (unknown origin) at <8 uM
[25] = biological target: T4, DNA-dependent protein kinase catalytic subunit; assay: Inhibition of DNAPK (unknown origin) at 10 uM
[26] = biological target: T8, Phosphatidylinositol 4,5-bisphosphate 3-kinase catalytic subunit delta isoform (Homo sapiens) (UniProt O00329); assay: Inhibition of PI3Kdelta (unknown origin) at <8 uM
T8 sequence (whole entry): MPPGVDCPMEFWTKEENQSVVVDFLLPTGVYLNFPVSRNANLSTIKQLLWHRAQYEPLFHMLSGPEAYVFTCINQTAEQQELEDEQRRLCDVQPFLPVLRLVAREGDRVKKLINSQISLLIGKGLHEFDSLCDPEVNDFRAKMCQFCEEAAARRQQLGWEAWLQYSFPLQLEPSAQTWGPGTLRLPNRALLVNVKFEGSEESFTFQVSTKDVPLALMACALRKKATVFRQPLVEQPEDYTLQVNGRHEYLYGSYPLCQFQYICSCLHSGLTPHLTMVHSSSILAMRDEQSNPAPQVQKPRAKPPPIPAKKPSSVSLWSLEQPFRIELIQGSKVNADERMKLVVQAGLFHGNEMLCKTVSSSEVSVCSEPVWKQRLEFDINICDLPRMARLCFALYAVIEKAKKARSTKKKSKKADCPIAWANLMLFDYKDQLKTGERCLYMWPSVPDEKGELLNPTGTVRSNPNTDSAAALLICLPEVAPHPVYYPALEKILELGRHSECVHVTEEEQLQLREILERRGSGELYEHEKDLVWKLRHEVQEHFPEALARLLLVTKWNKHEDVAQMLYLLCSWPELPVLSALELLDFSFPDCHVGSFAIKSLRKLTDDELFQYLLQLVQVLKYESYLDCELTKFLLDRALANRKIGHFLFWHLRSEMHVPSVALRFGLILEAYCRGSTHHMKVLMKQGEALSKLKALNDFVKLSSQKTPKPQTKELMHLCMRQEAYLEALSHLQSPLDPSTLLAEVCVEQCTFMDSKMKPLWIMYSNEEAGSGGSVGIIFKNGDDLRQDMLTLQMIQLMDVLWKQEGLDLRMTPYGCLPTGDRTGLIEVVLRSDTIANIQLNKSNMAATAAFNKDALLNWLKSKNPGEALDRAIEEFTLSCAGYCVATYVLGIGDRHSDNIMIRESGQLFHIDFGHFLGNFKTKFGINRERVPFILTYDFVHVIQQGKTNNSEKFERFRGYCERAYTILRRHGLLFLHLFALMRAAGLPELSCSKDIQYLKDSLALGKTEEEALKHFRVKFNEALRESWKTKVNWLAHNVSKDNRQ

[27] = biological target: T6, Serine-protein kinase ATM; assay: Inhibition of ATM (unknown origin) at 2 uM
Cytochrome P450 2C9 [28] = biological target: T3, Cytochrome P450 2C9; assay: Time dependent inhibition of CYP2C9 in human liver microsomes; format: ADME; details: TDE = time-dependent effect
[29] = biological target: T2, Phosphatidylinositol 4,5-bisphosphate 3-kinase catalytic subunit alpha isoform; assay: Inhibition of PI3Kalpha (unknown origin) at <8 uM
Cytochrome P450 2D6 [30] = biological target: T5, Cytochrome P450 2D6; assay: Time dependent inhibition of CYP2D6 in human liver microsomes; format: ADME; details: TDE = time-dependent effect

Structure (SMILES): CS(=O)(=O)Cn1cnc2c(N3CCOCC3)nc(-c3cccc4[nH]ccc34)cc21
- bioavailability [1]: 96%
- IC50 [2]: 5 nM
- EC50 [3]: 3300 nM
- CLint scaled [4]: 6 mL/min/kg
- Papp B→A at 10 µM [5]: 58 ×10⁻⁶ cm/s
- clearance [6]: 14 mL/min/kg
- CLint scaled [7]: 30 mL/min/kg
- solubility thermodynamic [8]: 193 µM (≈ 79.4 µg/mL)
- IC50 [9]: > 10000 nM
- Papp A→B at 10 µM [10]: 14 ×10⁻⁶ cm/s
- CLint scaled [11]: 31 mL/min/kg

Structure (SMILES): CS(=O)(=O)Cn1cnc2c(N3C4CCC3COC4)nc(-c3cnc(N)nc3)cc21
- IC50 [2]: 190 nM

Structure (SMILES): C[C@@H]1COCCN1c1nc(-c2nncc3[nH]ccc23)cc2c1ncn2C
- bioavailability [1]: 7.5%
- IC50 [2]: 0.5 nM
- IC50 (Cytochrome P450 2C9 [12]): > 24000 nM
- IC50 [13]: > 25000 nM
- IC50 (Cytochrome P450 2D6 [14]): > 24000 nM
- IC50 [15]: > 13000 nM
- IC50 [16]: 350 nM
- IC50 [17]: > 30000 nM
- Papp B→A at 10 µM [5]: 38 ×10⁻⁶ cm/s
- IC50 [18]: 15000 nM
- clearance [6]: 34 mL/min/kg
- half-life [19]: 2 h
- Vd [20]: 1.8 L/kg
- solubility thermodynamic [8]: > 2400 µM
- IC50 (Cytochrome P450 3A4): > 24000 nM
- Papp A→B at 10 µM [10]: 3.6 ×10⁻⁶ cm/s
- IC50 (Cytochrome P450 1A2 [21]): > 24000 nM

Structure (SMILES): c1cc(-c2cc3c(ncn3CC3CC3)c(N3CCOCC3)n2)c2cc[nH]c2c1
- IC50 [2]: 26 nM
- IC50 [9]: > 10000 nM

Structure (SMILES): C[C@@H]1COCCN1c1nc(-c2c(F)ncc3[nH]ccc23)cc2c1ncn2C
- bioavailability [1]: 66%
- IC50 [2]: 0.1 nM
- IC50 [3]: 96 nM
- Papp B→A at 10 µM [5]: 38 ×10⁻⁶ cm/s
- clearance [6]: 20 mL/min/kg
- Vd [20]: 1.2 L/kg
- solubility thermodynamic [8]: > 2300 µM
- Papp A→B at 10 µM [10]: 38 ×10⁻⁶ cm/s

Structure (SMILES): CS(=O)(=O)Cn1cnc2c(N3C4CCC3COC4)nc(-c3cncc4[nH]ccc34)cc21
- IC50 [2]: 34 nM

Structure (SMILES): C[C@@H]1COCCN1c1nc(-c2cccc3[nH]ccc23)cc2c1ncn2CS(C)(=O)=O
- IC50 [2]: 1 nM
- EC50 [3]: 570 nM

Structure (SMILES): O=C(NC1CC1)c1cn2c(N3CCOCC3)nc(-c3cccc4[nH]ccc34)cc2n1
- IC50 [2]: 39 nM

Structure (SMILES): c1cc(-c2cc3nccn3c(N3CCOCC3)n2)c2cc[nH]c2c1
- IC50 [2]: 96 nM
- solubility thermodynamic [8]: 56 µM (≈ 17.9 µg/mL)
- IC50 [9]: > 10000 nM

Structure (SMILES): C[C@@H]1COCCN1c1nc(-c2cnc(N)nc2)cc2c1ncn2CS(C)(=O)=O
- IC50 [2]: 6 nM

Structure (SMILES): C[C@@H]1COCCN1c1nc(-c2cccc3[nH]ccc23)cc2nccn12
- IC50 [2]: 95 nM
- IC50 [9]: > 10000 nM

Structure (SMILES): C[C@@H]1COCCN1c1nc(-c2cncc3[nH]ccc23)cc2c1ncn2[C@@H](C)S(C)(=O)=O
- inhibition [22]: inactive
- IC50 [2]: 0.2 nM
- IC50 (Cytochrome P450 2C9 [12]): > 40000 nM
- IC50 [3]: 80 nM
- inhibition (INH) (Cytochrome P450 1A2 [23]): tde
- inhibition [24]: inactive
- inhibition [25]: inactive
- IC50 (Cytochrome P450 2D6 [14]): > 40000 nM
- IC50 [15]: > 4600 nM
- inhibition [26]: inactive
- inhibition [27]: inactive
- Papp B→A at 10 µM [5]: 37 ×10⁻⁶ cm/s
- inhibition (INH) (Cytochrome P450 2C9 [28]): tde
- clearance [6]: 114 mL/min/kg
- solubility thermodynamic [8]: > 770 µM
- IC50 (Cytochrome P450 3A4): > 40000 nM
- inhibition [29]: inactive
- inhibition (INH) (Cytochrome P450 2D6 [30]): tde
- Papp A→B at 10 µM [10]: 2 ×10⁻⁶ cm/s
- IC50 (Cytochrome P450 1A2 [21]): > 40000 nM

Structure (SMILES): C[C@@H]1COCCN1c1nc(-c2cncc3[nH]ccc23)cc2c1ncn2C
- bioavailability [1]: 18%
- IC50 [3]: 84 nM
- IC50 [15]: 7500 nM
- clearance [6]: 49 mL/min/kg
- Vd [20]: 2.3 L/kg
